T cruzi repl = blocks replication of Trypanosoma cruzi. T. cruzi beta-gal in NIH3T3, luminescence, 90 h. inhibition, % (concentration not given with the values). 300,000 compounds, 1.4% hits. AID 1885;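 active = mean inhibition across valid replicates above about 55%, limit read from the data; inconclusive = mean below that limit but half or more replicates reach it; inactive = mean below it, under half of replicates reach it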;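 note: signal also drops with host cell toxicity which is not excluded here; 0% = plate median of DMSO wells and 100% = zero luminescence signal; higher percent means less beta-gal luminescence so fewer parasites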
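System: mouse NIH/3T3 fibroblasts infected with β-gal-expressing T. cruzi Tulahuen C4 / Input: NIH/3T3 cells, 5,000 per well / Buffer or medium: Low-serum DMEM with 2% FBS / Probe or stimulus: 5000 reporter trypomastigotes per well / Schedule: ≥90 h infection period, 3 h prior cell attachment / Measured by: GalScreen luminescence, 60 min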
Bfl-1 A1 inh = inhibitors of the anti-apoptotic protein A1, read as caspase activation; MEF A1-2A-BIM cells, Caspase-Glo 3/7 luminescence, 3 h; percent of clofoctol response, vehicle zero; caspase activation, % (no concentration beside the values); 330,000 compounds, 0.066% hits;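 active = over half of replicate activation scores above 10%, or exactly half above 10 with the replicate mean above 10; inconclusive = replicate mean below 10 yet half the replicates above 10; inactive = over half of replicates below 10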
Beta apoptosis = blocks beta cell apoptosis; protection from apoptosis, % (no concentration beside the values); AID 435005; INS-1E cytokine-induced death, ATP luminescence, 48 h; percent of positive-control rescue, neutral wells zero; 300,000 compounds, 0.8% hits;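 active = Every replicate reaches about 75%, or at least half do and their mean reaches it too, limit read from the data; inconclusive = At least half of replicates reach the limit but their mean does not; inactive = Under half of replicates reach the limit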;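 note: 0% = cytokine-treated negative control wells and 100% = positive control rescue; higher means more ATP so stronger rescue from cytokine killing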
HIF activator = HIF pathway transcriptional activation; U2OS HRE-luciferase reporter, luminescence; normalized: DMSO 0%, desferrioxamine 100%; AID 1910; activation, % at 7.5 µM (by protocol); 300,000 compounds, 0.32% hits;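 active = mean activation of at least 10% of the iron chelator positive control signal, with at least half of replicates also reaching 10%; inconclusive = mean and replicate majority disagree about reaching 10%; inactive = mean and most replicates under 10%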
KLF5 inhibitor = kruppel-like factor 5 inhibition; 290,000 compounds, 0.23% hits; inhibition, % at 5 µM; DLD-1 KLF5 promoter-luciferase reporter, luminescence;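 active = inhibition above a per-plate limit of that plate's mean compound inhibition plus 3 SD, cut at about 60% in these data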;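 note: 0% = DMSO wells and 100% = LY294002 at 200 µM; higher means less KLF5 promoter-driven luciferase light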
* marks the source's active call; other numbers are inactive results; ? = inconclusive; . = no result shown. Compounds with a hit are over-represented: about 2.3% of the library has one in this group of screens.

SMILES	T cruzi repl	Bfl-1 A1 inh	Beta apoptosis	HIF activator	KLF5 inhibitor
O=C(CSc1nnc(Cn2nnc3ccccc32)o1)N(Cc1ccc(Cl)cc1)c1ccccc1	17	0	99*	-1	-1
c1ccc(C(c2ccccc2)N2CCN(c3nc4ccccc4n4cnnc34)CC2)cc1	.	0	108*	0	-17
CC(C)(C)n1nnnc1C(c1ccc(C(F)(F)F)cc1)N(Cc1ccccc1)Cc1ccco1 (stereo unspecified)	31	0	117*	0	-9
Cc1ccc(S(=O)(=O)N(C)c2ccc(OCC(=O)Nc3nc(-c4ccccc4)cs3)cc2)cc1	43	0	2	1	-9
CC1=Nc2ccccc2N=C(NC(=O)CN2CCN(c3ccccc3)CC2)C1c1ccccc1 (stereo unspecified)	63*	0	1	0	-4
COc1cc(Cl)c(C)cc1NC(=O)CN(C)C1CCS(=O)(=O)C1 (stereo unspecified)	.	0	-6	.	.
Cc1cc(C)nc(SCc2ccc(C(=O)N/N=C/c3ccc(C(=O)O)cc3)cc2)n1	-11	1	-16	-1	-14
COc1cc(/C=C(/C#N)c2ccc(C)cc2)ccc1Oc1ccc([N+](=O)[O-])cn1	71*	0	41	-1	11
O=C(NCCN1C(=O)S/C(=C\c2ccc(Cl)c([N+](=O)[O-])c2)C1=O)C1=COCCO1	-18	-1	-2	1	.
O=C1C=CC(=O)N1c1cccc(-c2ccccc2)c1	-15	13*	1	0	14
Cc1nc(/C(N)=N/OC(=O)c2c(-c3ccccc3Cl)noc2C)cs1	2	-1	-1	0	-10
C/C(=N\Nc1nc(C(C)(C)C)cs1)c1ccccc1	73*	0	15	4	-195
CNCCCCOc1ccc(C(C)(C)C)cc1Cl	59*	1	-6	0	-22
CC(=O)Nc1ccc(C(=O)NNC(=O)c2cc([N+](=O)[O-])cc([N+](=O)[O-])c2)cc1	3	1	-3	1	-13
CC(CNC(=O)CCS(=O)(=O)c1ccc2c(c1)NC(=O)CO2)c1ccccc1 (stereo unspecified)	8	1	-5	-1	-4
COc1cc(/C=N/NC(=O)Cc2cccs2)c([N+](=O)[O-])cc1OC	-4	1	.	0	4
Cc1nc2cc(-c3cccc(F)c3)nn2c(C)c1CCC(=O)NC(C)CCc1ccco1 (stereo unspecified)	39	-3	.	-2	-20
COc1ccc2oc(C(=O)Nc3nc(-c4ccccn4)cs3)c(C)c2c1	70*	0	12	0	.
Cc1ccc(-c2cc(C(F)F)nc(NCc3cccnc3)n2)cc1	60*	-1	8	0	16
C=CCNC(=S)N/N=C/c1ccc(-c2cc(Cl)ccc2Cl)o1	17	1	6	0	-29
Cc1c2ccccc2cc(Cc2ccccc2)[n+]1C	13	-1	2	0	20
CCCCn1c(N)c(N(CC(C)C)C(=O)CSC(C)C(=O)Nc2cc(C)on2)c(=O)[nH]c1=O (stereo unspecified)	-6	0	-2	0	.
COc1ccc(Cn2c(-c3ccco3)nc3c(c(=O)c4ccccc4n3C)c2=O)cc1	12	1	.	0	-4
Cc1sc2ncnc(N3CCN(S(=O)(=O)c4ccccc4)CC3)c2c1C	.	-1	99*	.	.
Cc1ccc2nc3c(c(Nc4ccc(O)cc4)c2c1)CCC3	62*	1	9	-1	-40
SMILES	T cruzi repl	Bfl-1 A1 inh	Beta apoptosis	HIF activator	KLF5 inhibitor
COc1ccc(OC)c(C(C)NC(=O)C(C)n2cc([N+](=O)[O-])cn2)c1 (stereo unspecified)	.	1	0	.	.
O=[N+]([O-])c1ccc(/C=N/n2cnc3ccccc32)s1	73*	0	112*	2	-9
Cc1cc(OC(C)C(=O)N(Cc2ccco2)C2CCS(=O)(=O)C2)cc(C)c1Cl (stereo unspecified)	13	1	3	0	6
CCc1ccc2oc(-c3ccc(OC)cc3)cc(=Nc3c(C)n(C)n(-c4ccccc4)c3=O)c2c1	64*	-8	11	-2	-80
FC(F)(F)c1ccc(CN2C[C@@H]3C(c4ccc(C(F)(F)F)cc4)C4(c5cccnc5)CC3(C4)[C@H]2c2ccccc2)cc1 (stereo partly specified)	35	-2	109*	-1	.
Cc1nc2c(-c3ccccc3)c[nH]n2c(=O)c1Cc1ccccc1	62*	2	39	2	-53
